Results as given in the array DNA melting data of Ke et al. (doi:10.1101/2024.01.08.574731).

Legend:
[1] = folding enthalpy; higher = less favourable; fluorescence melt of hairpins on a sequencing array, two-state fit; conditions: sodium 0.088 M
Summary of the method: (§1)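 Melting temperature and folding enthalpy were obtained by bootstrapped two-state fitting. Fits used Cy3 fluorescence of library hairpins with annealed Cy3 and quencher oligos on a sequenced MiSeq flow cell, imaged in 50 mM Na-HEPES pH 8.0, 25 mM NaCl in 2.5 °C steps up to 60 °C and normalised to pre-quench Cy3 and control constructs. Four replicates were combined by inverse-variance weighting, and fitted temperatures were raised by 9.35 °C to match UV melts.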

[2] = melting temperature; fluorescence melt of hairpins on a sequencing array, two-state fit, raised by 9.35 °C to match UV melts; conditions: sodium 0.088 M
Summary of the method: as §1

Sequence	folding enthalpy [1] [kcal/mol]	Tm [2] [°C]
GTGGGGGGAAACCTCCAC ((((.((....)).))))	-44.1	54.5
GATCCGCCTCGGATC ((((((...))))))	-30	56.7
GATCCCATCGGGGATC ((((((....))))))	-31.1	59.9
CCAACGAAAGTTGG (((((....)))))	-25.4	58
GTGCATCGAAAGATTCAC (((.(((....))).)))	-30.1	43.4
GGTCCAGAAATGGACC ((((((....))))))	-46	64
GGCTCTGGAAACAAAGCC ((((.((....)).))))	-29.9	38
GGTACCGAAAGGTAACC ((((((....))).)))	-26.9	53.4
GGCTTGTCGAAAGACGCC (((..(((....))))))	-18.5	49.9
GACCCCCGAAAGGGGTC (((.(((....))))))	-19.9	67.5
GATCAGACCCCTGATC ((((((....))))))	-34.7	47.7
GCGATCAGTCGC ((((....))))	-23.2	49.3
GATCTCATTAGAGATC ((((((....))))))	-35	57.1
GATCGTACGACGATC ((((((...))))))	-37.2	54.5
GCGCCGCGAAAGCGCTGC ((..(((....)))..))	-15.6	61.1
GATCTATTCGTAGATC ((((((....))))))	-33.5	44.8
CGCACCGGAAACGGAGCG (((.(((....))).)))	-37.2	60.9
GTCGCAGGAAACTGCAAC ((.((((....)))).))	-16.7	41.1
GATCATCGCCATGATC ((((((....))))))	-35.7	46.3
GCGACCGGAAACGGCCGC (((.(((....))).)))	-25.9	65.1
GAATGGCCGAAAGGCTTC (((..(((....))))))	-6.89	27.6
GCTTGCGAAAGCACAGC ((((((....))).)))	-20.1	50.5
GGACACGAAAGTGGTTCC ((((((....)))..)))	-14.3	37.3

Sequence	folding enthalpy [1] [kcal/mol]	Tm [2] [°C]
GTAACCGGAAACGGCTAC (((.(((....))).)))	-25.9	42.9
GTGTACGAAAGTAGCAC ((((((....))).)))	-23.6	42.9
GCGTTCGGAAACGGATGC ((.(.((....)).).))	-33.1	44.7
GATCCTATAAAGGATC ((((((....))))))	-38.6	51.8
GCCCCTACGAAAGTAGGC (((..(((....))))))	-6.61	36.7
GTGCGCGGAAACGCACAC (((.(((....))).)))	-19.2	65.5
GAAGGGCGAAAGCCGTTC (((.(((....))).)))	-22.7	56.6
GTTTGGCCGAAAGGCAAC (((..(((....))))))	-11.5	37.7
GATGAGGGAAACTTCATC (((((.(....).)))))	-25	37.1
GATCGGCTAACCGATC ((((((....))))))	-42.2	56.5
GCGACCGAAAGGTGTCGC ((((((....)))..)))	-35.5	59
GTTCTCCGAAAGGACAAC (((.(((....))).)))	-15.6	30
GCTAACGGAAACGCTAGC ((((.((....)).))))	-33.9	44.8
GCGAGCGGAAACGCTCAC (.(((((....))))).)	-12.3	50.6
CGTCCGGAAACGGGGACG ((((((....)))..)))	-25	48.3
GGAAGTCGAAAGACATCC (((.(((....))).)))	-25.2	48.2
GGCGACGAAAGTCCCGCC ((((((....)))..)))	-19.5	54.8
GATCCGGCCACGGATC ((((((....))))))	-41.6	67.5
GTGAGTCGAAAGACCCAC (((.(((....))).)))	-29.4	49.3
GGATGTCGAAAGACGTCC (((.(((....))).)))	-38.8	61
GGTGTTGGAAACAGTACC (((..((....))..)))	-18.7	31.7
GATCTAGTATTAGATC ((((((....))))))	-37.5	47.1
GAACTTGGAAACAAGTCC (.(((((....))))).)	-16.4	36

Sequence	folding enthalpy [1] [kcal/mol]	Tm [2] [°C]
GGGACCGAAAGGTAGCCC ((((((....)))..)))	-16	43.2
GCGTCACGAAAGTGCGC (((.(((....))))))	-31.1	66.9
GTGAGCGAAAGCTTGCAC ((((((....)))..)))	-7.82	51.4
GCCGTCGAAAGACGTGGC ((((((....)))..)))	-14.1	58.8
GCTAGCGAAAGCTGTAGC ((((((....)))..)))	-21.3	43.1
GTGGGGGGAAACCCTCGC (.(.(((....))).).)	-17.2	40.8
GATAGGGCGAAAGCCATC (((..(((....))))))	-9.11	31.2
GCCGGGCGAAAGCACAGC ((.(.((....)).).))	-16.9	53.8
GTGGTACGAAAGTATCAC (((.(((....))).)))	-47.3	54.2
GTGCTCGAAAGAGAGCAC ((((((....)))..)))	-34.2	58.2
GATTCCGGAAACGGAGTC ((.((((....)))).))	-23.8	47.6
GCAACGGGAAACCATTGC ((((.((....)).))))	-26.8	41.5
GTATTGCGAAAGCAGTAC (((.(((....))).)))	-26.8	51.6
GATCTACCTATAGATC ((((((....))))))	-35	40.5
GGCAACGGAAACGTTGTC (.(((((....))))).)	-39.2	55.9
GCGGTGGGAAACTGCCGC ((((..(....)..))))	-41.6	56.6
GTTTCGGGAAACCGAAAC (((((((....)))))))	-40.2	62.5
GCAAGGGAAACCTTGC ((((((....))))))	-37.9	60.1
GGTGTGGGAAACTACACC (((((.(....).)))))	-46.6	52.6
GATCCGAATACGGATC ((((((....))))))	-38.6	57.5
GAATCCGGAAACGGGTTC (((.(((....))).)))	-33.5	52.2
GTACCACGAAAGTGTTAC (((.(((....))).)))	-24.1	39.2
GGGTGTGGAAACGCACCC (((((.(....).)))))	-45.2	60

Sequence	folding enthalpy [1] [kcal/mol]	Tm [2] [°C]
GATCCATCGGTGGATC ((((((....))))))	-39.5	50.6
GATGGTGGAAACGCTATC (((.(.(....).).)))	-16.2	31.3
GTTACCGAAAGGTAAAAC ((((((....)))..)))	-13.2	34.7
GGTAGTCGAAAGACAACC (((.(((....))).)))	-25.2	51.3
GGCATCGAAAGATCGGCC ((((((....)))..)))	-23.7	41.1
GCCAAGCGAAAGCCGGGC (((..((....))..)))	-22.4	57.7
GTCGCCACGAAAGTGGAC (((..(((....))))))	-9.49	35.7
GGCTGGGGAAACCCAACC ((.((((....)))).))	-27	45.8
GTAACGGGAAACCGTCAC ((.((((....)))).))	-16.4	35.7
GAACGCGGAAACGCATTC (((.(((....))).)))	-19.9	40.1
GAACCGGGAAACCGGCTC ((.((((....)))).))	-15.7	46
GACTCCGGAAACGGAACC (..((((....))))..)	-8.88	26.1
GCATCGCGAAAGCTTTGC (((..((....))..)))	-18.6	41.2
GATCCTTAGAAGGATC ((((((....))))))	-33.8	50.2
GATCGTACTCACGATC ((((((....))))))	-44.5	53.9
GCTTCTCCGAAAGGAAGC (((..(((....))))))	-24.2	45.3
GGGCGAGGAAACTCGTCC ((.((((....)))).))	-41.5	58.2
GCACACGGAAACGTGCGC ((.((((....)))).))	-42.2	60.5
CGCCCGGAAACGGGGGCG ((((((....)))..)))	-12.5	68.6
GCTAAGCGAAAGCCCAGC (((..((....))..)))	-16.8	34.5
GCCGGGCGAAAGCACCGC ((.(.((....)).).))	-14.1	49
GATCTAGATGTAGATC ((((((....))))))	-27.9	39.8
GCGTTTCGAAAGAATCGC (((.(((....))).)))	-46	53.5
